From ChEMBL document CHEMBL2424551, “Synthesis, in vitro evaluation and molecular modelling of naphthalimide analogue as anticancer agents” (2013)
Activity calls are given as the source filed them. The calls are words filed in the database; no cut-off is given here.

Test system: DNA
Experiment: Binding affinity to calf thymus DNA assessed as DNA intercalation at 50 uM by fluorescence spectrophotometry
Format: nucleic-acid assay
Conditions: Bos taurus
In short: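 Fluorescence titration: increasing ct-DNA added to compound in phosphate buffer (pH 7.0); decrease in emission band at 500 nm monitored; binding constant derived from titration data by Benesi–Hildebrand method.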

## CN(C)CCN1C(=O)c2cccc3cc(N)cc(c23)C1=O
  Activity: Active
